23 molecules from ChEMBL document CHEMBL3232989, “First identification of boronic species as novel potential inhibitors of the Staphylococcus aureus NorA efflux pump” (J Med Chem, 2014) can be followed below.

Molecules are shown by their SMILES. Converted amounts (≈) assume the structure as drawn.

In data set [1] the test system is Staphylococcus aureus. As to the kind of experiment: Toxicity in fluoroquinolone-resistant Staphylococcus aureus 1199B expressing NorA at 100 ug/ml after 24 hrs by microdilution method. In kind it is organism-based. Put shortly:
(§1)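 Single-point screen at 100 μg/mL of compound alone in MH broth microdilution, 10^6 CFU/mL, 24 h at 37 °C. Growth is read at 620 nm and visually, giving percent growth inhibition. Compounds inhibiting more than 90% then go to MIC determination. Duplicates.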
For orientation: Broth dilution looks for growth in wells or tubes with falling amounts of substance.

Data set [2] has as its target T1, Quinolone resistance protein NorA (Staphylococcus aureus) (UniProt P0A0J7).
T1 sequence (whole entry): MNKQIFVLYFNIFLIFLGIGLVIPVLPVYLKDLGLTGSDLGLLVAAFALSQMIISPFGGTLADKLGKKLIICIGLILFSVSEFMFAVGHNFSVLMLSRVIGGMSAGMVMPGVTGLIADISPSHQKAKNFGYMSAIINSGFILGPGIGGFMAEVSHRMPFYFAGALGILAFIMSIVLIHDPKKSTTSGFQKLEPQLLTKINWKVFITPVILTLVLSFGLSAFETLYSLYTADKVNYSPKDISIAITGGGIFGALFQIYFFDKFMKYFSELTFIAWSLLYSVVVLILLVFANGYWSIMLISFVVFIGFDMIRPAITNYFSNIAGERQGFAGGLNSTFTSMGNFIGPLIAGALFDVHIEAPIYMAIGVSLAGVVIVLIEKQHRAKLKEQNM
As to the kind of experiment: Inhibition of NorA in fluoroquinolone-resistant Staphylococcus aureus 1199B assessed as potentiation of 4 ug/ml of ciprofloxacin MIC at 1 ug/ml after 24 hrs by microdilution method. Put shortly:
(§2)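 Combination with ciprofloxacin 4 μg/mL (MIC/4) against SA-1199B in MH broth microdilution, 10^6 CFU/mL, 24 h at 37 °C, read at 620 nm and visually. Compounds are first screened at 100 μg/mL; actives are 2-fold serially diluted. MMC4 is the lowest inhibitor concentration giving antibacterial activity with subinhibitory ciprofloxacin. Duplicates.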

For data set [3], the system named is Staphylococcus aureus. As to the kind of experiment: Toxicity in Staphylococcus aureus ATCC 25923 at 100 ug/ml after 24 hrs by microdilution method. In kind it is organism-based. Put shortly: as §1
For data set [4], the target named is T1, Quinolone resistance protein NorA (Staphylococcus aureus). As to the kind of experiment: Inhibition of NorA in fluoroquinolone-resistant Staphylococcus aureus 1199B assessed as potentiation of 4 ug/ml of ciprofloxacin MIC at 100 ug/ml after 24 hrs by microdilution method. Put shortly: as §2
In data set [5] the test system is Staphylococcus aureus. Nature of the data set: Toxicity in Staphylococcus aureus ATCC 25923 after 24 hrs by microdilution method. Type of data set: organism-based. Put shortly:
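Mueller–Hinton broth microdilution; inoculum from frozen culture grown 18 h at 37 °C, 10^6 CFU/mL per well. Compounds (10 mg/mL DMSO stock) in 2-fold serial dilutions, highest 128 mg/L, first screened at 100 μg/mL. MIC = complete growth inhibition after 24 h at 37 °C, read at 620 nm and visually; duplicate; ampicillin control.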

Data set [6] in a line: Cytotoxicity against human KB cells assessed growth inhibition at 10 uM after 72 hrs by MTS assay. Type of data set: cell-based. Particulars: read-out: GI. Summed up: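 KB cells (from NCI) grown in DMEM with 10% FCS, penicillin-streptomycin, fungizone and glutamine, 37 °C, 5% CO2; compounds in DMSO added 24 h after plating (1% DMSO final, controls same). 72 h exposure, then MTS 3 h at 37 °C, absorbance at 490 nm; inhibition = (1 − OD490 treated/OD490 control)×100, triplicate experiments.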
On the technique in general: Formazan colour is commonly taken as a measure of viable cells.

Data set [7] concerns Staphylococcus aureus. As to the kind of experiment: Antibacterial activity against Staphylococcus aureus ATCC 25923 after 24 hrs by microdilution method. In kind it is functional. To be noted: ATCC 25923, 24 h. Put shortly:
(§3)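 Broth microdilution in Mueller–Hinton broth, 10^6 CFU/mL per well from an 18 h 37 °C culture. Compounds come from 10 mg/mL DMSO stocks as 2-fold serial dilutions, top 128 mg/L. Plates run 24 h at 37 °C and are read at 620 nm and visually. MIC is the lowest concentration with complete growth inhibition. Duplicates; 2-fold variance accepted.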

The test system of data set [8] is Staphylococcus aureus. Nature of the data set: Toxicity in fluoroquinolone-resistant Staphylococcus aureus 1199B expressing NorA after 24 hrs by microdilution method. In kind it is organism-based. To be noted: in vitro. Put shortly: as §3
In data set [9] the test system is Staphylococcus aureus subsp. aureus RN4220. As to the kind of experiment: Inhibition of MsrA in macrolide-resistant Staphylococcus aureus RN4220 harboring pUL5054 assessed as potentiation of 4 ug/ml of […] erythromycin MIC after 24 hrs by microdilution method (reference value: […] ug/ml).
Data set [10] has as its system Staphylococcus aureus. Nature of the data set: Antibacterial activity against fluoroquinolone-resistant Staphylococcus aureus 1199B expressing NorA after 24 hrs by microdilution method. In kind it is functional. Put shortly: as §3

For `OB(O)c1ccc(OCc2ccccc2)nc1`, the “growth inhibition (GI)” value with Staphylococcus aureus [1] and in the data set with Staphylococcus aureus [3] was < 90% in each case. The fold change (FC) in [2] is 4. Besides, the Activity in [4] turned out to be 1 µg/mL. Further, in the data set on Staphylococcus aureus [5], the MIC entry was “>= 64 ug ml-1”. In [6], the inhibition at 72 h, 10 µM amounted to 2%.

On to `O=C(O)c1cn(C2CC2)c2cc(N3CCNCC3)c(F)cc2c1=O` [CIPROFLOXACIN], for which the MIC entry against Staphylococcus aureus [5] was “>= 64 ug ml-1”; in the data set on Staphylococcus aureus [7], 0.5 µg/mL (≈ 1.51 µM).

As for `OB(O)c1ccc2ccccc2c1`, the MIC in the data set with Staphylococcus aureus [8] was > 128 µg/mL. Also, the Activity in data set [4] is 4 µg/mL. Also, the inhibition at 72 h, 10 µM in data set [6] worked out at 3%.

`OB(O)c1ccccc1Oc1ccccc1`: the MIC in the data set on Staphylococcus aureus [8] stood at 32 µg/mL (≈ 150 µM). In addition, the Activity in [4] and in data set [9] was 32 µg/mL in each case. In addition, the inhibition at 72 h, 10 µM in data set [6] is 10%.

Turning to `CC[C@H]1OC(=O)[C@H](C)[C@@H](O[C@H]2C[C@@](C)(OC)[C@@H](O)[C@H](C)O2)[C@H](C)[C@@H](O[C@@H]2O[C@H](C)C[C@H](N(C)C)[C@H]2O)[C@](C)(O)C[C@@H](C)C(=O)[C@H](C)[C@@H](O)[C@]1(C)O` [ERYTHROMYCIN], the MIC in the data set with Staphylococcus aureus [10] is 128 µg/mL (≈ 174 µM); in the data set with Staphylococcus aureus [7], 0.5 µg/mL (≈ 0.681 µM).

On to `O=Cc1ccc(B(O)O)cc1C(F)(F)F`, for which the MIC is 32 µg/mL (≈ 147 µM) against Staphylococcus aureus [8] and “>= 64 ug ml-1” against Staphylococcus aureus [5]. Moreover, the Activity in data set [4] came out at 16 µg/mL; in [9], 32 µg/mL. The inhibition at 72 h, 10 µM in [6] stood at 100%.

`Cc1cc(B(O)O)ccc1Cl`: the MIC with Staphylococcus aureus [8] is > 128 µg/mL. Further, in data set [4], the Activity was found to be 2 µg/mL. For the same molecule, the inhibition at 72 h, 10 µM in data set [6] was determined as 0%.

With `OB(O)c1ccc(Cl)cc1`, in the data set with Staphylococcus aureus [8], the MIC was determined as 64 µg/mL (≈ 409 µM). For the same molecule, the Activity in data set [4] is 1 µg/mL. Also, the inhibition at 72 h, 10 µM in data set [6] worked out at 0%.

Turning to `O=Cc1ccc(B(O)O)cc1Cl`, the MIC was 32 µg/mL (≈ 174 µM) in the data set with Staphylococcus aureus [8] and “>= 64 ug ml-1” with Staphylococcus aureus [5]. The Activity turned out to be 4 µg/mL in data set [4] and 32 µg/mL in data set [9]. Moreover, the inhibition at 72 h, 10 µM in [6] came out at 100%.

On to `CSc1ccc(B(O)O)cn1`, for which the “growth inhibition (GI)” value in the data set on Staphylococcus aureus [1] and with Staphylococcus aureus [3] was < 90% in each case. Besides, the Activity in data set [4] was 8 µg/mL. The MIC entry in the data set with Staphylococcus aureus [5] is “>= 64 ug ml-1”. Besides, the inhibition at 72 h, 10 µM in data set [6] stood at 0%.

`OB(O)c1ccc(Br)cc1`: in the data set on Staphylococcus aureus [8], the MIC is > 128 µg/mL. Moreover, the Activity in [4] was 2 µg/mL. Further, the inhibition at 72 h, 10 µM in [6] came out at 0%.

In the case of `CC(C)(O)C(C)(C)OB(OC(C)(C)C(C)(C)O)c1ccc(Br)nc1`, the “growth inhibition (GI)” value in the data set on Staphylococcus aureus [1] and in the data set on Staphylococcus aureus [3] was < 90% in each case. Moreover, in [4], the Activity came to 8 µg/mL. Besides, in the data set on Staphylococcus aureus [5], the MIC entry is on record as “>= 64 ug ml-1”. Further, in data set [6], the inhibition at 72 h, 10 µM was found to be 0%.

`Cn1nccc1B1OC(C)(C)C(C)(C)O1`: the “growth inhibition (GI)” value in the data set on Staphylococcus aureus [1] and in the data set on Staphylococcus aureus [3] was < 90% each time. The Activity in data set [4] was determined as 8 µg/mL. Besides, in the data set with Staphylococcus aureus [5], the MIC entry is given as “>= 64 ug ml-1”. Further, the inhibition at 72 h, 10 µM in data set [6] stood at 0%.

For the molecule `COc1ccc(B(O)O)cn1`, the “growth inhibition (GI)” value in the data set on Staphylococcus aureus [1] and in the data set on Staphylococcus aureus [3] was < 90% in each case. Moreover, in data set [4], the Activity was determined as 4 µg/mL. Further, the MIC result against Staphylococcus aureus [5] is recorded as “>= 64 ug ml-1”. The inhibition at 72 h, 10 µM in data set [6] is 0%.

For the molecule `CC(=O)n1ncc2c(B3OC(C)(C)C(C)(C)O3)cccc21`, the “growth inhibition (GI)” value in the data set on Staphylococcus aureus [1] and in the data set on Staphylococcus aureus [3] was < 90% throughout. For the same molecule, the Activity in data set [4] was determined as 8 µg/mL. Also, the MIC entry against Staphylococcus aureus [5] is “>= 64 ug ml-1”. The inhibition at 72 h, 10 µM in [6] stood at 0%.

As to `CC1(C)S[C@@H]2[C@H](NC(=O)[C@H](N)c3ccccc3)C(=O)N2[C@H]1C(=O)O` [AMPICILLIN], the MIC result against Staphylococcus aureus [5] was “>= 64 ug ml-1”; in the data set with Staphylococcus aureus [7] it was 0.25 µg/mL (≈ 0.715 µM).

Consider `OB(O)c1ccc(Cl)nc1`, for which the “growth inhibition (GI)” value in the data set on Staphylococcus aureus [1] and in the data set with Staphylococcus aureus [3] was < 90% each time. In addition, in [4], the Activity came to 8 µg/mL. Also, in the data set on Staphylococcus aureus [5], the MIC result is recorded as “>= 64 ug ml-1”. Besides, in [6], the inhibition at 72 h, 10 µM is 1%.

Take `OB(O)c1ccc(Oc2ccc(Cl)nc2)nc1`: the “growth inhibition (GI)” value in the data set with Staphylococcus aureus [1] and in the data set on Staphylococcus aureus [3] was < 90% throughout. The Activity in [4] is 4 µg/mL. The MIC entry against Staphylococcus aureus [5] was “>= 64 ug ml-1”. Moreover, the inhibition at 72 h, 10 µM in data set [6] came to 0%.

In the case of `OB(O)c1ccc(OCc2ccccc2)cc1`, the MIC in the data set with Staphylococcus aureus [8] was > 128 µg/mL. In data set [4], the Activity was 0.5 µg/mL. The inhibition at 72 h, 10 µM in data set [6] amounted to 6%.

Take `CC(C)(O)C(C)(C)OB(OC(C)(C)C(C)(C)O)c1ccnc(F)c1`: the “growth inhibition (GI)” value with Staphylococcus aureus [1] and with Staphylococcus aureus [3] was < 90% throughout. For the same molecule, in [4], the Activity was found to be 2 µg/mL. For the same molecule, in the data set with Staphylococcus aureus [5], the MIC entry is on record as “>= 64 ug ml-1”. The inhibition at 72 h, 10 µM in data set [6] came out at 0%.

`OB(O)c1ccc(Oc2cncc(Cl)c2)nc1`: the “growth inhibition (GI)” value in the data set with Staphylococcus aureus [1] and in the data set on Staphylococcus aureus [3] was < 90% each time. Also, the Activity in data set [4] was 8 µg/mL. In addition, the MIC result in the data set on Staphylococcus aureus [5] is “>= 64 ug ml-1”. For the same molecule, the inhibition at 72 h, 10 µM in [6] was 0%.

As to `OB(O)c1ccc(Br)nc1`, the “growth inhibition (GI)” value in the data set on Staphylococcus aureus [1] and in the data set with Staphylococcus aureus [3] was < 90% each time. Further, the Activity in data set [4] is 8 µg/mL. Moreover, in the data set on Staphylococcus aureus [5], the MIC entry is reported as “>= 64 ug ml-1”. Moreover, the inhibition at 72 h, 10 µM in data set [6] was 1%.

Regarding `Cc1cc(B(O)O)cnc1Cl`, the MIC in the data set on Staphylococcus aureus [8] was > 128 µg/mL; against Staphylococcus aureus [5], “>= 64 ug ml-1”. In the data set with Staphylococcus aureus [3], the “growth inhibition (GI)” value is listed as < 90%. Also, the Activity in data set [4] came out at 4 µg/mL. Further, the inhibition at 72 h, 10 µM in data set [6] is 0%.
